Assay results reported in ChEMBL document CHEMBL4130384, “Design, synthesis and biological evaluation of novel 2-methoxyestradiol analogs as dual selective estrogen receptor modulators (SERMs) and antiangiogenic agents” (Eur J Med Chem, 2017).
The source made the active and inactive calls. The rule behind the calls is not given here.

What follows are compounds tested on Ishikawa (assay: Antiproliferative activity against human Ishikawa cells after 48 hrs by MTT assay). Settings: not given.
Format: functional, cell-based
Summary of the method: (§1)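 Cells grown in RPMI1640 with 10% FBS and penicillin/streptomycin at 37 °C, 5% CO2. Seeded at 1 × 10^5/mL, grown 24 h, then exposed to compound at 1 × 10^-4 to 1 × 10^-7 mol/L for 48 h. Controls received medium with 1% DMSO. MTT 4 h, formazan dissolved in DMSO, absorbance at 490 nm; IC50 derived.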

Row | SMILES | IC50
1 | COc1cc2c(cc1O)CC[C@@H]1[C@@H]2CC[C@]2(C)[C@@H](O)CC[C@@H]12 [2-METHOXYESTRADIOL] | 8.96 µM
2 | COc1ccc2c(c1)CC[C@@H]1[C@@H]2[C@H](OC(=O)c2ccc(NC(=O)CN(C)C)cc2)C[C@]2(C)[C@@H](OC)CC[C@@H]12 | 15.6 µM
3 | COCOc1ccc2c(c1)CC[C@@H]1[C@@H]2[C@H](OC(=O)c2ccc(NC(=O)CN3CCCC3)cc2)C[C@]2(C)[C@@H](OCOC)CC[C@@H]12 | 7.3 µM
4 | CN(C)CC(=O)Nc1ccc(C(=O)O[C@@H]2C[C@]3(C)[C@@H](O)CC[C@H]3[C@@H]3CCc4cc(O)ccc4[C@H]32)cc1 | 37.5 µM

The compounds below were run on PC-3 (assay: Antiproliferative activity against human PC3 cells after 48 hrs by MTT assay). Settings: PC-3, 48 h.
Format: functional, cell-based
Summary of the method: as §1

Row | SMILES | IC50
5 | COc1cc2c(cc1O)CC[C@@H]1[C@@H]2CC[C@]2(C)[C@@H](O)CC[C@@H]12 [2-METHOXYESTRADIOL] | 12.3 µM
6 | COc1ccc2c(c1)CC[C@@H]1[C@@H]2[C@H](OC(=O)c2ccc(NC(=O)CN(C)C)cc2)C[C@]2(C)[C@@H](OC)CC[C@@H]12 | 6.49 µM
7 | COCOc1ccc2c(c1)CC[C@@H]1[C@@H]2[C@H](OC(=O)c2ccc(NC(=O)CN3CCCC3)cc2)C[C@]2(C)[C@@H](OCOC)CC[C@@H]12 | 17.1 µM
8 | CN(C)CC(=O)Nc1ccc(C(=O)O[C@@H]2C[C@]3(C)[C@@H](O)CC[C@H]3[C@@H]3CCc4cc(O)ccc4[C@H]32)cc1 | 23.4 µM

Each compound was assayed on MCF7 (assay: Antiproliferative activity against human MCF7 cells after 48 hrs by MTT assay). Settings: MCF7, 48 h.
Format: functional, cell-based
Summary of the method: as §1

Row | SMILES | IC50
9 | COc1cc2c(cc1O)CC[C@@H]1[C@@H]2CC[C@]2(C)[C@@H](O)CC[C@@H]12 [2-METHOXYESTRADIOL] | 6.01 µM
10 | COc1ccc2c(c1)CC[C@@H]1[C@@H]2[C@H](OC(=O)c2ccc(NC(=O)CN(C)C)cc2)C[C@]2(C)[C@@H](OC)CC[C@@H]12 | 34.3 µM
11 | COCOc1ccc2c(c1)CC[C@@H]1[C@@H]2[C@H](OC(=O)c2ccc(NC(=O)CN3CCCC3)cc2)C[C@]2(C)[C@@H](OCOC)CC[C@@H]12 | 14.3 µM
12 | CN(C)CC(=O)Nc1ccc(C(=O)O[C@@H]2C[C@]3(C)[C@@H](O)CC[C@H]3[C@@H]3CCc4cc(O)ccc4[C@H]32)cc1 | 47.2 µM

These compounds were tested on HepG2 (assay: Antiproliferative activity against human HepG2 cells after 48 hrs by MTT assay). Settings: HepG2, 48 h.
Format: functional, cell-based
Summary of the method: as §1

Row | SMILES | IC50
13 | COc1cc2c(cc1O)CC[C@@H]1[C@@H]2CC[C@]2(C)[C@@H](O)CC[C@@H]12 [2-METHOXYESTRADIOL] | 11 µM
14 | COc1ccc2c(c1)CC[C@@H]1[C@@H]2[C@H](OC(=O)c2ccc(NC(=O)CN(C)C)cc2)C[C@]2(C)[C@@H](OC)CC[C@@H]12 | 3.42 µM
15 | COCOc1ccc2c(c1)CC[C@@H]1[C@@H]2[C@H](OC(=O)c2ccc(NC(=O)CN3CCCC3)cc2)C[C@]2(C)[C@@H](OCOC)CC[C@@H]12 | 25.4 µM
16 | CN(C)CC(=O)Nc1ccc(C(=O)O[C@@H]2C[C@]3(C)[C@@H](O)CC[C@H]3[C@@H]3CCc4cc(O)ccc4[C@H]32)cc1 | 8.92 µM

These compounds were tested on HUVEC (assay: Antiproliferative activity against HUVEC after 48 hrs by MTT assay). Settings: Homo sapiens.
Format: functional, cell-based
Summary of the method: as §1

Row | SMILES | IC50
17 | COc1cc2c(cc1O)CC[C@@H]1[C@@H]2CC[C@]2(C)[C@@H](O)CC[C@@H]12 [2-METHOXYESTRADIOL] | 14.2 µM
18 | COc1ccc2c(c1)CC[C@@H]1[C@@H]2[C@H](OC(=O)c2ccc(NC(=O)CN(C)C)cc2)C[C@]2(C)[C@@H](OC)CC[C@@H]12 | 6.97 µM
19 | COCOc1ccc2c(c1)CC[C@@H]1[C@@H]2[C@H](OC(=O)c2ccc(NC(=O)CN3CCCC3)cc2)C[C@]2(C)[C@@H](OCOC)CC[C@@H]12 | 9.28 µM
20 | CN(C)CC(=O)Nc1ccc(C(=O)O[C@@H]2C[C@]3(C)[C@@H](O)CC[C@H]3[C@@H]3CCc4cc(O)ccc4[C@H]32)cc1 | 32 µM

Each compound was assayed on Ishikawa (assay: Antiproliferative activity against human Ishikawa cells assessed as suppression of proliferation at 10 uM after 48 hrs by MTT assay relative to control). Settings: not given.
Format: functional

Row | SMILES | Activity
21 | COc1cc2c(cc1O)CC[C@@H]1[C@@H]2CC[C@]2(C)[C@@H](O)CC[C@@H]12 [2-METHOXYESTRADIOL] | Active
22 | COc1ccc2c(c1)CC[C@@H]1[C@@H]2[C@H](OC(=O)c2ccc(NC(=O)CN(C)C)cc2)C[C@]2(C)[C@@H](OC)CC[C@@H]12 | Active
23 | COCOc1ccc2c(c1)CC[C@@H]1[C@@H]2[C@H](OC(=O)c2ccc(NC(=O)CN3CCCC3)cc2)C[C@]2(C)[C@@H](OCOC)CC[C@@H]12 | Active
24 | CN(C)CC(=O)Nc1ccc(C(=O)O[C@@H]2C[C@]3(C)[C@@H](O)CC[C@H]3[C@@H]3CCc4cc(O)ccc4[C@H]32)cc1 | Active
